Laboratory results from ChEMBL document CHEMBL2177085 (J Med Chem, 2012).

Assays:
HT-29 [1] = assay: Cytotoxic activity against human HT-29 cells assessed as cell viability at 26 uM incubated for 3 days by MTT assay; format: functional; settings: HT-29, 72 h, read-out: Activity
How it was run: (§1)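 MTT viability: exponentially growing cells, 10 000 viable cells/well in RPMI plated overnight, then exposed to test compounds for 3 days (HT-29, Molm-14) or 5 days (Mkn-45) at 37 °C, 5% CO2. MTT added for 4 h, then SDS/HCl solubilization overnight and absorbance read at 562 nm. Viability is expressed relative to untreated cells (100%). Triplicate.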

[2] = molecular target: Vascular endothelial growth factor receptor 2 (Homo sapiens, UniProt P35968); assay: Inhibition of VEGFR2
Vascular endothelial growth factor receptor 2, sequence (P35968 whole entry): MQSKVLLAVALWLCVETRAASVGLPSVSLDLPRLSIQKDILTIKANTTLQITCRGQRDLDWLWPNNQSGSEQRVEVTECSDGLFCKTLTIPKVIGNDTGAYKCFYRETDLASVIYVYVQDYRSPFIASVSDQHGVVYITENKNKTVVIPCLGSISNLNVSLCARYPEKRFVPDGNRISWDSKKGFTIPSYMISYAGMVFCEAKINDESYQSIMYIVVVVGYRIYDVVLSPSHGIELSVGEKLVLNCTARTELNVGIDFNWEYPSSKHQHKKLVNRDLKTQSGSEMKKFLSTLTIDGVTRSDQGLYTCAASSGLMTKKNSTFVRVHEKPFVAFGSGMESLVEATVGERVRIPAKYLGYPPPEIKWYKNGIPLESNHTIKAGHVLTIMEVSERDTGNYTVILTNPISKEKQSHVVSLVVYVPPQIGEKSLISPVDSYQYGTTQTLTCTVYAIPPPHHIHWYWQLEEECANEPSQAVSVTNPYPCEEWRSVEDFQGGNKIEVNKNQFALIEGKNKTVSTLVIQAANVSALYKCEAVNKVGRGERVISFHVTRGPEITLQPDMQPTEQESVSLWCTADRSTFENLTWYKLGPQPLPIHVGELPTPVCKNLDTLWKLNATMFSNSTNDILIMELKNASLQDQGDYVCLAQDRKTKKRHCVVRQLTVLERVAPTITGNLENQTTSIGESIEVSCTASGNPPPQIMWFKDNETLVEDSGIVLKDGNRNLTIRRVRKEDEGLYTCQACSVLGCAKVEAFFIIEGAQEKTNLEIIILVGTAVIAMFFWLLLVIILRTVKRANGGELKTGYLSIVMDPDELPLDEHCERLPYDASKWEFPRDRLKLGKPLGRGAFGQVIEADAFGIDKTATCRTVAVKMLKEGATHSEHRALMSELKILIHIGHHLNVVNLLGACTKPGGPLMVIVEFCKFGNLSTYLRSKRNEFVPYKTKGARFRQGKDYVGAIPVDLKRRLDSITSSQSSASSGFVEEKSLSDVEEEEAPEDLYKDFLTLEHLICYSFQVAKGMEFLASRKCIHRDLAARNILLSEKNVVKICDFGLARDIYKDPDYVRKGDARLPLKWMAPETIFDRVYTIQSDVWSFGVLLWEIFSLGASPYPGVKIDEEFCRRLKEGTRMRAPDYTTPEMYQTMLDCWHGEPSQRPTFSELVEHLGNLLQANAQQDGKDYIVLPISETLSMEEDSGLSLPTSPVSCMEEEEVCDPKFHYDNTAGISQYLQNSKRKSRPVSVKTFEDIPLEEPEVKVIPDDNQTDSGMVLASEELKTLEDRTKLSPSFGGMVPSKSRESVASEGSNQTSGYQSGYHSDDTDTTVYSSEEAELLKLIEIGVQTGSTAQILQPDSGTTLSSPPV
How it was run: (§2)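 IC50 determined by a commercial kinase profiling service (Millipore IC50 Profiler); duplicate testing.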

HUVEC [3] = assay: Induction of apoptosis in human HUVEC assessed as accumulation at subG1 phase at 0.79 uM incubated for 4 days by flow cytometry (reference value: 15.4 +/- 1.5%); format: functional
HT-29 [4] = assay: Cytotoxic activity against human HT-29 cells assessed as cell viability at 52 uM incubated for 3 days by MTT assay; format: functional; settings: HT-29, 72 h, read-out: Activity; how it was run: as §1
MKN-45 [5] = assay: Cytotoxic activity against human MKN45 cells assessed as cell viability at 10 uM incubated for 5 days by MTT assay; format: functional; settings: MKN-45, 120 h, read-out: Activity; how it was run: as §1
MKN-45 [6] = assay: Cytotoxic activity against human MKN45 cells assessed as cell viability at 5 uM incubated for 5 days by MTT assay; format: functional; settings: MKN-45, 120 h, read-out: Activity; how it was run: as §1
HUVEC [7] = assay: Induction of apoptosis in human HUVEC assessed as accumulation at subG1 phase at 2.6 uM incubated for 4 days by flow cytometry (reference value: 15.4 +/- 1.5%); format: functional
MKN-45 [8] = assay: Cytotoxic activity against human MKN45 cells assessed as cell viability at 20 uM incubated for 5 days by MTT assay; format: functional; settings: MKN-45, 120 h, read-out: Activity; how it was run: as §1
MKN-45 [9] = assay: Cytotoxic activity against human MKN45 cells assessed as cell viability at 0.5 uM incubated for 5 days by MTT assay; format: functional; settings: MKN-45, 120 h, read-out: Activity; how it was run: as §1
MKN-45 [10] = assay: Induction of apoptosis in human MKN45 assessed as accumulation at subG1 phase at 10 uM incubated for 7 days by flow cytometry (reference value: 10.9 +/- 3.2%); format: functional
HT-29 [11] = assay: Cytotoxic activity against human HT-29 cells assessed as cell viability at 2.6 uM incubated for 3 days by MTT assay; format: functional; settings: HT-29, 72 h, read-out: Activity; how it was run: as §1
[12] = molecular target: T1, Receptor-type tyrosine-protein kinase FLT3 (Homo sapiens, UniProt P36888); assay: Inhibition of FLT3
T1 sequence (P36888 whole entry): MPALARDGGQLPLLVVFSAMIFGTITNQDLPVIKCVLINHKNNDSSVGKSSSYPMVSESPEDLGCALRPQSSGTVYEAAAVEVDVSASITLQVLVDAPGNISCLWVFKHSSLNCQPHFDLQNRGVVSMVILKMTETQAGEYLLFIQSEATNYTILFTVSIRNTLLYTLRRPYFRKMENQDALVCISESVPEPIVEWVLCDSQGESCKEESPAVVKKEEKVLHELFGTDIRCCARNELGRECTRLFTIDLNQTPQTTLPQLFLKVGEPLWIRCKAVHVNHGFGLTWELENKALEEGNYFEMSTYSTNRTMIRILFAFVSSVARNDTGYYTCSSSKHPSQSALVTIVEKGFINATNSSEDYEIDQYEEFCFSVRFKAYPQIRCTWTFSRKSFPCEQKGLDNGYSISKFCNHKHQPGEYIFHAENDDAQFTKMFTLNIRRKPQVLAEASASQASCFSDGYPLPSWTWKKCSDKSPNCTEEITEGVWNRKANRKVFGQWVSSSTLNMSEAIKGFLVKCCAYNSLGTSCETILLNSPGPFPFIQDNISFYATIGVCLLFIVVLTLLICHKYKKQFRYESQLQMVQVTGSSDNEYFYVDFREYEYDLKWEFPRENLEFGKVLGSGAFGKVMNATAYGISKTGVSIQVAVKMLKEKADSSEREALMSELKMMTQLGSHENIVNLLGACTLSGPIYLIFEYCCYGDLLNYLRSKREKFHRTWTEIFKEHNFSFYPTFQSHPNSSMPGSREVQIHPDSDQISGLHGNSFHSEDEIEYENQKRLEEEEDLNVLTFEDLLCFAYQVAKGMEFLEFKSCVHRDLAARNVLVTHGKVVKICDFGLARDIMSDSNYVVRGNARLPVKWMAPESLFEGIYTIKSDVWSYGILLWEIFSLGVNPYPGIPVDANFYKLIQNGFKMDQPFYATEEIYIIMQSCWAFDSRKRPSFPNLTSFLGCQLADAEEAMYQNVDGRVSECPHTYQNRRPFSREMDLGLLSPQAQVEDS
How it was run: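 Run as an outsourced kinase profiling service (Millipore IC50 Profiler), with the protocol referred to the provider. Gives IC50 values and residual activity at 10 μM test compound. Compounds tested in duplicate.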

[13] = molecular target: Glycogen synthase kinase-3 beta (Homo sapiens, UniProt P49841); assay: Inhibition of GSK3beta; how it was run: as §2
Glycogen synthase kinase-3 beta, sequence (P49841 whole entry): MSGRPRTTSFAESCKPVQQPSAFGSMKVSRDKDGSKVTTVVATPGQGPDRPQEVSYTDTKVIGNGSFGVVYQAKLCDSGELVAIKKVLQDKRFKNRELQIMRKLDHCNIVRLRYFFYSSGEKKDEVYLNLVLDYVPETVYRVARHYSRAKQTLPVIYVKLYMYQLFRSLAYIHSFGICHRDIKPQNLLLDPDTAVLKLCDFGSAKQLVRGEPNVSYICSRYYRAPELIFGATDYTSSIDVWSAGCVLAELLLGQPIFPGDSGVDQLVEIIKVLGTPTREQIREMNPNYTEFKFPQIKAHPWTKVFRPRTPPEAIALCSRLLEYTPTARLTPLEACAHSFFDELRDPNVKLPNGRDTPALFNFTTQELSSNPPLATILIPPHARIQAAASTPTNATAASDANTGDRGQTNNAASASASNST

MKN-45 [14] = assay: Cytotoxic activity against human MKN45 cells assessed as cell viability at 1 uM incubated for 5 days by MTT assay; format: functional; settings: MKN-45, 120 h, read-out: Activity; how it was run: as §1
[15] = Inhibition of angiogenesis in chick embryo model assessed as reduction in vessel growth at 26 nM incubated for 24 hrs; format: functional, Gallus gallus
How it was run: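 White leghorn eggs incubated at 37.5 °C, 62% humidity. At 70 h, albumen removed and shell windowed. From 75 h, 15 agarose pellets (from a 26 mM DMSO stock in 2% agarose; final concentration 26 nM) placed on the area vasculosa.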

MKN-45 [16] = assay: Induction of apoptosis in human MKN45 assessed as accumulation at subG1 phase at 5 uM incubated for 7 days by flow cytometry (reference value: 10.9 +/- 3.2%); format: functional
HT-29 [17] = assay: Cytotoxic activity against human HT-29 cells assessed as cell viability at 7.9 uM incubated for 3 days by MTT assay; format: functional; settings: HT-29, 72 h, read-out: Activity
How it was run: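 HT-29 cells in exponential growth were seeded at 10 000 viable cells per well in RPMI and left overnight. They were then exposed to compound for 3 days at 37 °C under 5% CO₂. MTT was added for 4 h, followed by overnight solubilisation in 10% SDS/0.01 M HCl and absorbance at 562 nm. Viability is expressed as % of untreated cells (100%), in triplicate.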

MKN-45 [18] = assay: Induction of apoptosis in human MKN45 assessed as accumulation at subG1 phase at 20 uM incubated for 7 days by flow cytometry (reference value: 10.9 +/- 3.2%); format: functional
MKN-45 [19] = assay: Induction of apoptosis in human MKN45 assessed as accumulation at subG1 phase at 1 uM incubated for 7 days by flow cytometry (reference value: 10.9 +/- 3.2%); format: functional
MKN-45 [20] = assay: Cytotoxic activity against human MKN45 cells assessed as cell viability at 50 uM incubated for 5 days by MTT assay; format: functional; settings: MKN-45, 120 h, read-out: Activity; how it was run: as §1
MKN-45 [21] = assay: Induction of apoptosis in human MKN45 assessed as accumulation at subG1 phase at 15 uM incubated for 7 days by flow cytometry (reference value: 10.9 +/- 3.2%); format: functional

`COc1cc(C2=C(c3c[nH]c4ccncc34)C(=O)NC2=O)cc(OC)c1OC` gave a viability at 26 µM (HT-29 [1]) of 56.5%, an IC50 [2] of 590 nM and an Activity (HUVEC [3]) of 31.3%. The viability at 52 µM (HT-29 [4]) was 47.4%, the viability at 10 µM (MKN-45 [5]) was 98.6% and the viability at 5 µM (MKN-45 [6]) was 99%. It also gave an Activity (HUVEC [7]) of 46.3%, a viability at 20 µM (MKN-45 [8]) of 89.4% and a viability at 0.5 µM (MKN-45 [9]) of 99.1%. The Activity (MKN-45 [10]) was 21.5%, the viability at 2.6 µM (HT-29 [11]) was 90.8% and the IC50 [12] was no less than 3000 nM. For the same compound, the IC50 [13] was 40 nM, the viability at 1 µM (MKN-45 [14]) was 100% and the “inhibition (INH)” value [15] was 40%. The Activity (MKN-45 [16]) was 15.7%, the viability at 7.9 µM (HT-29 [17]) was 61.5% and the Activity (MKN-45 [18]) was 31.6%. The Activity (MKN-45 [19]) was 8.8%, the viability at 50 µM (MKN-45 [20]) was 82.5% and the Activity (MKN-45 [21]) was 25.7%.
With `COc1cc(C2=C(c3c[nH]c4cccnc34)C(=O)NC2=O)cc(OC)c1OC` the Activity (HUVEC [3]) was 14.2%, the viability at 52 µM (HT-29 [4]) was 65.8% and the Activity (HUVEC [7]) was 16.3%. For the same compound, the IC50 [12] was no less than 1500 nM and the “inhibition (INH)” value [15] was 10%.
For `COc1ccccc1C1=C(c2c[nH]c3ncccc23)C(=O)NC1=O`, the “inhibition (INH)” value [15] was 30%.
